Assay results published in PMC3783659 (Bioorganic & medicinal chemistry letters, 2013).

Target: KIX-KID interaction (Homo sapiens, UniProt P16220+Q92793)
Assay: KIX-KID split renilla luciferase
Assay type: biochemical
In short: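 RLuc split into N-terminal (RLucN) and C-terminal (RLucC) halves. RLucC-KIX and KID-RLucN fusions combined with a range of test compound concentrations (top 50 or 100 μM) at 4 °C. Residual RLuc luminescence read after 20 h. Stocks in DMSO, or DMF for one unstable compound. IC50 in μM from at least two independent experiments, each in duplicate.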

Sequence of KIX-KID interaction (Q92793 587-666 limits assumed): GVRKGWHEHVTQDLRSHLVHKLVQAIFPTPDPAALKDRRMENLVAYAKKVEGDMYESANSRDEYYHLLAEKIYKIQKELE
Sequence of KIX-KID interaction (P16220 87-146 limits assumed): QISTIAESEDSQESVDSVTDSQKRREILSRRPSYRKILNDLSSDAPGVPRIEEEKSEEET

Row | KIX-KID inhibition (IC50) (split RLuc assay, 4 °C, 20 h incubation, mean ± SD) | SMILES | Inhibition of KIX-KID interaction in initial screen (NCI diversity set screen at 10 μM)
1 | – | O=[N+]([O-])c1ccc(Sc2cccc[n+]2[O-])c2nonc12 [compound 1, 2-[(7-nitrobenzo[c][1,2,5]oxadiazol-4-yl)thio]pyridine 1-oxide] | consistently shown to efficaciously inhibit KIX-KID interaction
2 | inactive | O=[N+]([O-])c1cc(NCc2cccc3nonc23)ccc1Cl [9a] | –
